# Experimental data as given in ChEMBL document CHEMBL1914434, “Synthesis, computational studies and preliminary pharmacological evaluation of 2-[4-(aryl substituted) piperazin-1-yl] N, N-diphenylacetamides as potential antipsychotics” (Eur J Med Chem, 2011).
# What was measured:
# Mus musculus [1] = species: Mus musculus; assay: Toxicity in albino mouse assessed as induction of catalepsy measured at 30 mins intervals until 240 mins; format: organism-based; settings: in vivo
# Summary of the method: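 Test drug given i.p. to albino mice (n = 6) in place of haloperidol reference (1.0 mg/kg i.p.). Bar test: time (s) holding forelimbs extended on 4 cm high, 1.0 cm diameter wooden bar, cut-off 1100 s, read at 30 min intervals to 120 min and at 240 min. Run 10.00–16.00 h, quiet room, 23–25 °C. ED50 (mg/kg, i.p.).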
# Mus musculus [2] = assay: Antipsychotic activity in ip dosed Swiss albino mouse assessed as inhibition of apomorphine-induced mesh climbing response administered 10 mins prior to apomorphine challenge measured at 5 mins intervals for up to 20 mins after 10 mins post dose; format: functional
# Summary of the method: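 Groups of six mice given test compound, saline (control) or clozapine i.p.; apomorphine 2.5 mg/kg i.p. 10 min later. Mesh climbing scored (0 = no paws on cage) at 5 min intervals for 20 min from 10 min post-apomorphine, maximum total score 20. Mean ± SEM; ED50 (mg/kg, i.p.); Kruskal-Wallis or one-way ANOVA vs control.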
# Mus musculus [3] = assay: Antipsychotic activity in ip dosed Swiss albino mouse assessed as inhibition of 5-hydoxytryptophan-induced head twitches behavior administered 30 mins prior to 5-hydoxytryptophan challenge measured at 10 mins intervals for 30 mins after 20 mins post dose; format: functional
# Summary of the method: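 Mice (n = 6/group) pretreated with pargyline 75 mg/kg i.p. to slow 5-HTP breakdown; test compound given i.p. 30 min later, then 5-HTP 50 mg/kg i.p. after a further 30 min. Head twitches scored at 10 min intervals for 30 min from 20 min post-5-HTP. Data as mean ± SEM total score; ED50 (mg/kg, i.p.); Kruskal-Wallis or one-way ANOVA vs control.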
SMILES,ED50 (Mus musculus [1]),ED50 (Mus musculus [2]),ED50 (Mus musculus [3])
O=C(CN1CCN(c2ccccc2)CC1)N(c1ccccc1)c1ccccc1,50 mg/kg,20.5 mg/kg,27 mg/kg
Cc1ccc(N2CCN(CC(=O)N(c3ccccc3)c3ccccc3)CC2)cc1,> 40 mg/kg,> 20 mg/kg,31.2 mg/kg
Cc1cccc(N2CCN(CC(=O)N(c3ccccc3)c3ccccc3)CC2)c1C,> 40 mg/kg,28.5 mg/kg,> 30 mg/kg
O=C(CN1CCN(c2cccc(C(F)(F)F)c2)CC1)N(c1ccccc1)c1ccccc1,48 mg/kg,21.3 mg/kg,30 mg/kg
COc1ccccc1N1CCN(CC(=O)N(c2ccccc2)c2ccccc2)CC1,50.4 mg/kg,8.2 mg/kg,12.7 mg/kg
COc1cccc(N2CCN(CC(=O)N(c3ccccc3)c3ccccc3)CC2)c1,55.4 mg/kg,10 mg/kg,15.5 mg/kg
O=C(CN1CCN(c2cccc(Cl)c2)CC1)N(c1ccccc1)c1ccccc1,48.4 mg/kg,16.5 mg/kg,18 mg/kg
O=C(CN1CCN(c2ccc(Cl)c(Cl)c2)CC1)N(c1ccccc1)c1ccccc1,45 mg/kg,24 mg/kg,> 20 mg/kg
O=C(CN1CCN(c2ccc(F)cc2)CC1)N(c1ccccc1)c1ccccc1,> 40 mg/kg,13.4 mg/kg,20 mg/kg
O=C(CN1CCN(c2ccc([N+](=O)[O-])cc2)CC1)N(c1ccccc1)c1ccccc1,> 40 mg/kg,30 mg/kg,> 40 mg/kg
CN1CCN(C2=Nc3cc(Cl)ccc3Nc3ccccc32)CC1 [CLOZAPINE],,8.7 mg/kg,2.8 mg/kg
